From ChEMBL document CHEMBL1795290, “Simplification of the tetracyclic SIRT1-selective inhibitor MC2141: coumarin- and pyrimidine-based SIRT1/2 inhibitors with different selectivity profile” (Bioorg Med Chem, 2011)
Activity calls are given as the source filed them. The rule behind the calls is not given here.

Columns and labels:
[1] = target: T1, NAD-dependent protein deacetylase sirtuin-2 (Homo sapiens) (UniProt Q8IXJ6); assay: Inhibition of human recombinant SIRT2 expressed in Escherichia coli at 50 uM incubated at 37 degC for 2 hrs by Fluor de Lys fluorescence assay
T1 sequence (whole entry): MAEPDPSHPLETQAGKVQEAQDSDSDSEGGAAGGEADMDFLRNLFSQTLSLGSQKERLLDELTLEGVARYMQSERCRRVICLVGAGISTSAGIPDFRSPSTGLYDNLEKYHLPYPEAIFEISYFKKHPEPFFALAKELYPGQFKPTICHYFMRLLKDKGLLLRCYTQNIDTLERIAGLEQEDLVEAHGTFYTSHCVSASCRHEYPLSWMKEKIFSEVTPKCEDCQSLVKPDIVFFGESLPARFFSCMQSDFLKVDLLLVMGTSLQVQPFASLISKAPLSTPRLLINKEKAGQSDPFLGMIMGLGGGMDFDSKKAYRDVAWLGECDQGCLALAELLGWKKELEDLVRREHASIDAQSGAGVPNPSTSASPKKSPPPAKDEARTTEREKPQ
Summary of the method: (§1)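 Human recombinant enzymes expressed in E. coli: SIRT1 at 2 U, SIRT2 at 7 U. Two-stage assay with a deacetylation step at 37 °C for 2 h, using Fluor de Lys-SIRT1/2 substrate with NAD+ and compound (50 µM single point or a concentration series). IC50 obtained by curve fitting.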

U-937 [2] = assay: Toxicity in human U937 cells at 50 uM incubated for 30 hrs; assay type: cell-based; conditions: u-937, 30 h
U-937 [3] = assay: Induction of apoptosis in human U937 cells assessed as caspase 3/7 activation at 50 uM incubated for 30 hrs by FACS assay based B-Bridge method; assay type: functional
Summary of the method: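 U937 cells were treated at 50 µM for 30 h. Apoptosis was scored as caspase 3–7 activation using a caspase 3–7 detection kit, with FACS read-out.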

[4] = target: T2, NAD-dependent protein deacetylase sirtuin-1 (Homo sapiens) (UniProt Q96EB6); assay: Inhibition of human recombinant SIRT1 expressed in Escherichia coli at 50 uM incubated at 37 degC for 2 hrs by Fluor de Lys fluorescence assay; summary of the method: as §1
T2 sequence (whole entry): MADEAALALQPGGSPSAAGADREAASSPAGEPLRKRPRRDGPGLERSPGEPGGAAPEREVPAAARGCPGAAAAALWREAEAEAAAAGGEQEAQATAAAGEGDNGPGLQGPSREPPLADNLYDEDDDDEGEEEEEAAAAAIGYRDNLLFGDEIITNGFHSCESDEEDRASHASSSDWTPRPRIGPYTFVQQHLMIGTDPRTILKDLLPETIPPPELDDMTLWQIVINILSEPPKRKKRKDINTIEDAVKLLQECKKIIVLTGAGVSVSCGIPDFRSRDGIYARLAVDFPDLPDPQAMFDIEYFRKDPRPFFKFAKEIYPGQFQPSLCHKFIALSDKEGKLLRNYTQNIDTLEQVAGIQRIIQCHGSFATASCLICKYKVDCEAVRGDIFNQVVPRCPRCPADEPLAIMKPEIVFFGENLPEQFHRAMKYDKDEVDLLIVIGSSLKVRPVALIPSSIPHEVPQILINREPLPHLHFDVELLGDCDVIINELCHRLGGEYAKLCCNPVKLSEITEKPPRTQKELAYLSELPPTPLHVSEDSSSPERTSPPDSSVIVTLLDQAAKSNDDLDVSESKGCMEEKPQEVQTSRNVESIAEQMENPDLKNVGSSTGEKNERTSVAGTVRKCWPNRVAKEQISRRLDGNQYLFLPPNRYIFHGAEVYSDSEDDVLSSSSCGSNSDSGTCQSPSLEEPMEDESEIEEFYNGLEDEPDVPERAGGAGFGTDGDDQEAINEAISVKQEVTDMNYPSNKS

[5] = target: T3, NAD-dependent protein deacetylase sirtuin-2 (Homo sapiens, UniProt Q8IXJ6); assay: Inhibition of human recombinant SIRT2 expressed in Escherichia coli incubated at 37 degC for 2 hrs by Fluor de Lys fluorescence assay; summary of the method: as §1
T3 sequence (Q8IXJ6 whole entry): T1 sequence (whole entry)

U-937 [6] = assay: Induction of granulocytic differentiation in human U937 cells assessed as change in CD11c expression at 50 uM […] by FACS assay; assay type: functional
[7] = target: T4, NAD-dependent protein deacetylase sirtuin-1 (Homo sapiens, UniProt Q96EB6); assay: Inhibition of human recombinant SIRT1 expressed in Escherichia coli incubated at 37 degC for 2 hrs by Fluor de Lys fluorescence assay; summary of the method: as §1
T4 sequence (Q96EB6 whole entry): T2 sequence (whole entry)

U-937 [8] = assay: Cell cycle arrest in human U937 cells assessed as accumulation at G1/S phase at 50 uM incubated for 30 hrs by flow cytometry; assay type: functional, cell-based
Summary of the method: (§2)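 U937 leukaemia cells were exposed to compound at 50 µM for 30 h. Then 2.5 × 10^5 cells were resuspended in hypotonic buffer (0.1% Triton X-100, 0.1% sodium citrate, 50 µg/mL propidium iodide, RNase A) and kept 30 min in the dark. DNA content was read by flow cytometry and cell-cycle phases were modelled. Run in triplicate.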

U-937 [9] = assay: Cell cycle arrest in human U937 cells assessed as accumulation at G1 phase at 50 uM incubated for 30 hrs by flow cytometry; assay type: functional, cell-based; summary of the method: as §2
U-937 [10] = assay: Cell cycle arrest in human U937 cells assessed as accumulation at G2/M phase at 50 uM incubated for 30 hrs by flow cytometry; assay type: functional, cell-based; summary of the method: as §2

Row | SMILES | inhibition [1] [%] | Activity (U-937 [2]) | Activity (U-937 [3]) | inhibition [4] [%] | IC50 [5] [µM] | Activity (U-937 [6]) | IC50 [7] [µM] | Activity (U-937 [8]) | Activity (U-937 [9]) | Activity (U-937 [10])
1 | O=c1[nH]c(=S)[nH]c(CCc2ccccc2)c1Cc1c(O)ccc2ccccc12 | 49.8 | Non-toxic | Active | 83 | 50.8 | inactive | 17.5 | – | – | –
2 | O=C1Oc2ccc3ccccc3c2CC1C(=O)c1ccccc1 (centres undefined) | 20.2 | Non-toxic | Active | 32.1 | 179 | – | 112 | Active | – | –
3 | O=c1[nH]c(=S)[nH]c(-c2ccc3ccccc3c2)c1Cc1c(O)ccc2ccccc12 | 47.9 | Non-toxic | Active | 83 | 49.9 | inactive | 12.4 | – | Active | –
4 | O=c1nc2oc3ccc4ccccc4c3cc-2c(=O)n1-c1ccccc1 | – | – | – | – | – | inactive | – | – | – | Active
5 | O=C1Oc2ccc3ccccc3c2CC1C(=O)c1ccc(Cl)cc1 (centres undefined) | 89.5 | Non-toxic | – | 17.1 | – | >30% | – | – | – | Active
